Screening data from PubChem BioAssay.
XBP1 UPR activ: activators of adaptive XBP1 UPR arm, primary screen, cell-based, CHO-XBP1 luciferase reporter, luminescence, uHTS; IRE1-XBP1 UPR activation; percent of tunicamycin response, DMSO as zero; activation, % at 20 µM; 330,000 compounds, 0.33% hits;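 active = versus positive control, 20 µM dose yields 30% or more activation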;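 note: 100% = tunicamycin at 10 µg/mL and 0% = DMSO only wells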
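Material: CHO cell line with stable XBP1 luciferase reporter; schedule: 16-18 h cell attachment at 37 °C, then 6 h compound exposure; signal: glow luminescence from Steady-Glo reagent; medium: serum-containing F12 medium, 10% FBS; benchmarks: tunicamycin 10 µg/mL and vehicle-only wells; read-out: percent activation relative to tunicamycin reference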
tim10-1 inh: growth inhibitors of tim10-1 mutant yeast, primary screen, luminescence, uHTS; S. cerevisiae tim10-1 ts strain growth, BacTiter-Glo, 24 h; 330,000 compounds, 2.2% hits; AID 463190, 2010; inhibition, % at 20 µM;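 active = inhibition of at least 40%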;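 note: mutant grown at 25 °C; 0% = DMSO wells with yeast and 100% = wells holding no yeast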
TIM10 inh: growth inhibitors of isogenic TIM10 control yeast, primary screen, counter-screen for tim10-1 yeast inhibitor project, luminescence, uHTS; S. cerevisiae TIM10 strain growth, BacTiter-Glo luminescence, 24 h; inhibition, % at 10 µM; 330,000 compounds, 1.4% hits; AID 463195, 2010;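 active = inhibition of 40% or more at the single tested concentration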;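 note: wild-type TIM10 isogenic control strain grown at permissive 25 °C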
tim23-1 inh: growth inhibitors of tim23-1 mutant yeast, primary screen, luminescence, uHTS; S. cerevisiae tim23-1 growth, BacTiter-Glo luminescence, 24 h; inhibition, % at 20 µM; 330,000 compounds, 1.3% hits; AID 463212, 2010;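 active = growth inhibition of the mutant yeast at or above 50%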;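 note: temperature-sensitive mutant grown at 25 °C; plate controls were DMSO-treated mutant yeast for no effect and medium wells lacking yeast for full effect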
UPR CHOP act: activators of apoptotic CHOP UPR arm, primary screen, cell-based, CHO-CHOP luciferase reporter, luminescence, uHTS; UPR activation; percent of tunicamycin response over DMSO baseline; activation, % at 10 µM; 330,000 compounds, 0.34% hits; AID 449763, 2010;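 active = at 10 µM dose, activation of 40% or more, normalized to positive control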;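 note: 100% = tunicamycin at 10 µg/mL and 0% = DMSO alone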
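Assay system: CHO cells with stable CHOP pathway luciferase reporter; Buffer or medium: F12 plus 10% serum; Times: 16-18 h cell attachment, then 6 h compound exposure, 37 °C; Signal: luciferase luminescence; Read-out basis: percent activation relative to tunicamycin control; Control set: tunicamycin high control, DMSO low control.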
tim10-1 confirm: growth inhibitors of tim10-1 mutant yeast, confirmation, single concentration, luminescence, S. cerevisiae; shares compounds with tim10-1 inh; S. cerevisiae tim10-1 ts strain growth, BacTiter-Glo, 24 h; inhibition, % at 20 µM; 7,400 compounds, 56% hits; AID 463213, 2010;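 active = inhibition of yeast growth at or above a set limit in either of two repeat tests at 20 µM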;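 note: tim10-1 mutant grown at permissive 25 °C to find synthetic lethal compounds; 0% = DMSO yeast wells and 100% = medium wells without yeast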
* = called active by the depositor; / = not tested or not shown. The list is not random: actives were taken first. Their share in the collection is about 3.9%.

SMILES | XBP1 UPR activ | tim10-1 inh | TIM10 inh | tim23-1 inh | UPR CHOP act | tim10-1 confirm
CC(=O)Oc1ccc2c(=O)oc(-c3ccccc3C)nc2c1 | 0 | 44* | 20 | 41 | 1 | 40*
Cc1nc2ccc(NS(=O)(=O)c3ccc(C)c(C)c3)cc2s1 | -1 | 42* | 28 | 33 | -1 | 12
O=c1[nH]c(NNC(=S)NCc2ccccc2)nc2c1C1(CCCCC1)Cc1ccccc1-2 | -2 | 43* | 32 | 21 | -2 | 30
O=C(N1CCC(n2nc(-c3ccccc3)oc2=O)CC1)C1(c2ccc(Cl)cc2)CC1 | -4 | 53* | 26 | 43 | 4 | 2
O=C(C1CCN(c2ncnc3c2nc2n3CCCCC2)CC1)N1CCN(c2ccc(F)cc2)CC1 | -5 | 44* | -63 | -28 | 3 | -97
O=C1CC(c2ccco2)CC(O)=C1C=Nc1cc(Cl)ccc1O (stereo not drawn) | 4 | 24 | 16 | -6 | 16 | /
COc1ccc(/C=C/C(=O)c2cc(Br)ccc2OC(=O)c2ccco2)cc1OC | -1 | 24 | 15 | 36 | -1 | /
O=C(CN1C(=O)NC2(CCCC2)C1=O)OCc1cccc(Br)c1 | 0 | 15 | 4 | 12 | 0 | /
Cc1cccc(C)c1NCC(=O)N1CCN(Cc2ccccc2)CC1 | 2 | 10 | 7 | -4 | 0 | /
O=C(Nc1ccccc1)C1=C[C@H](c2ccccc2)C[C@H](OCCCCO)O1 | 6 | 20 | -16 | 17 | 5 | /
CC1(C)Cc2c(cnn2-c2cccc(F)c2)C(NC(=O)CSc2ccccn2)C1 (stereo not drawn) | -5 | 12 | 8 | 22 | 2 | /
COC(=O)Cc1ccc(NC(=S)NCc2ccccc2OC)cc1 | 1 | 20 | 11 | -7 | 0 | /
Cc1cc(C)c(/C=C(\C#N)C(N)=S)c(C)c1 | -2 | 41* | 27 | 46 | 4 | 23
O=C(C1=NN(c2ccccc2)C(=O)CC1)N1CCc2ccccc2C1 | -2 | 30 | 6 | 12 | 0 | /
COC(=O)NNC(=O)COc1ccc2ccccc2c1Br | 0 | 45* | 22 | 30 | 1 | 25
O=C(c1ccco1)N1CCCC(c2nc3c(nnn3Cc3cccc(Cl)c3)c(=O)[nH]2)C1 (stereo not drawn) | 2 | 53* | 0 | -1 | 1 | -3
N=c1oc2cc(O)ccc2cc1C(=O)Nc1ccc(Cl)cc1 | 0 | 44* | 25 | 43 | 5 | 24
CCC1=Nc2cc(C(=O)NCCN3CCOCC3)ccc2Sc2ccccc21 | -9 | 16 | 6 | 6 | 1 | /
CN(Cc1ccccc1N1CCCC1)C(=O)c1cc2cc(Cl)ccc2o1 | -2 | 8 | -2 | 30 | 0 | /
CN1/C(=C\C(=O)Nc2ccc(Br)cc2)C(C)(C)c2ccccc21 | 1 | 46* | 39 | 49 | 3 | 54*
CC1(C)Cc2c(C#N)c(N3CCN(C(=O)c4ccccc4)CC3)nc(-c3ccco3)c2CS1 | 1 | 44* | 25 | 18 | -2 | 33*
Cc1csc(-c2coc3cc(O)cc(C)c3c2=O)n1 | 6 | 43* | 16 | 50 | 5 | 9
Cc1ccc(Cn2ncc3c(NN)ncnc32)cc1 | -2 | 27 | 26 | 30 | -1 | /
CC(c1ccccc1)N1CC(C(=O)N2CCN(Cc3ccc(C#N)cc3)CC2)CC1=O (stereo not drawn) | -1 | 7 | 3 | 12 | -1 | /
NS(=O)(=O)c1ccc(CCNC(=O)COC(=O)c2nc(Cl)ccc2Cl)cc1 | -1 | 7 | 3 | 14 | 6 | /
CCN(C(=O)COC(=O)C1CC1C)c1c(N)n(Cc2ccccc2)c(=O)[nH]c1=O (stereo not drawn) | 3 | -12 | -15 | 2 | 2 | /
